Values joined by “and” are separate entries in the source; they are usually repeats but may differ in a detail not shown here. Equal values may be shown once.
How the values were obtained:
[1] = target: Phosphatidylinositol 4,5-bisphosphate 3-kinase catalytic subunit alpha isoform (Homo sapiens, UniProt P42336); experiment: Inhibition of human full length p110alpha (1 to 1068 residues) expressed in baculovirus-infected Sf21 cells by ADP-Hunter Plus assay
[2] = target: Voltage-gated inwardly rectifying potassium channel KCNH2 (Homo sapiens, UniProt Q12809); experiment: Inhibition of human ERG by fluorescence polarization assay
Voltage-gated inwardly rectifying potassium channel KCNH2, sequence (Q12809 whole entry): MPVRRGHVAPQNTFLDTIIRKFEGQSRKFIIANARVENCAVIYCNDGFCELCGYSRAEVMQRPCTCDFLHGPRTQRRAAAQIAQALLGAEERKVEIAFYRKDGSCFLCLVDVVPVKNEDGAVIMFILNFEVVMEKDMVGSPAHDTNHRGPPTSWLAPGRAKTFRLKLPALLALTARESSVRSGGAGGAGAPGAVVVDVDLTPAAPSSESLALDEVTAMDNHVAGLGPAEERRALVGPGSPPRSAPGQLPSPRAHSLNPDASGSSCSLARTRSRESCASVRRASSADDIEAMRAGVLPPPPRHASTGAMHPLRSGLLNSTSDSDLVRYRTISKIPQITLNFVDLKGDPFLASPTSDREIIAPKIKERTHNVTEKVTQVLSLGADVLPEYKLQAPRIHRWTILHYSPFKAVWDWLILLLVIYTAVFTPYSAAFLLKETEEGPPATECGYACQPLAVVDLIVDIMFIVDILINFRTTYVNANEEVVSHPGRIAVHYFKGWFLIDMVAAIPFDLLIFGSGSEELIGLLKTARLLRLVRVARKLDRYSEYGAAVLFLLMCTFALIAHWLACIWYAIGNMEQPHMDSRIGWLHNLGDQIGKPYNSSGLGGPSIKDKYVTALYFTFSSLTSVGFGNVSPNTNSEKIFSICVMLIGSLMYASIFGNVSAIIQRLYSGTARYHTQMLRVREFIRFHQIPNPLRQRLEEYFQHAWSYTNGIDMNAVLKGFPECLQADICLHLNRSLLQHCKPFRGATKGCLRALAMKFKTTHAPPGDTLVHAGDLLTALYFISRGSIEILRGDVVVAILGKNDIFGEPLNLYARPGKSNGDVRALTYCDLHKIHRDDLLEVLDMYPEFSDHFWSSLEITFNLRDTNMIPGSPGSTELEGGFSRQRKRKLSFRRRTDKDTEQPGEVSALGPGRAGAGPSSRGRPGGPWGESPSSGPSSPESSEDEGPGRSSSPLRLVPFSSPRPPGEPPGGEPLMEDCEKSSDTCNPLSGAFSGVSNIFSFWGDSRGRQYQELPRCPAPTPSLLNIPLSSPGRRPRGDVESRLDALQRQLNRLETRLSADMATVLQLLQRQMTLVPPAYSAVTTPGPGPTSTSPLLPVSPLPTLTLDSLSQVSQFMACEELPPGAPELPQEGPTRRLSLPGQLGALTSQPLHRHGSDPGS
In short: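 Predictor h-ERG membrane preparations (sonicated) incubated with test compound dilutions and fluorescent tracer (working 4X tracer at 4 nM) at room temperature for ≥1 h. Read-out by fluorescence polarization, ex 530/25, em 590/35.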

[3] = target: Serine/threonine-protein kinase mTOR (Homo sapiens, UniProt P42345); experiment: Inhibition of recombinant human GST tagged mTOR (1360 to 2549 residues) expressed in baculovirus expression system measured by LanthaScreen assay
In short: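 mTOR inhibition measured by LanthaScreen assay; IC50 values average two independent experiments.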

[4] = Inhibition of PI3K/mTOR in human U2OS cells assessed as inhibition of AKT1 phosphorylation at Ser473 residue by C-ELISA; format: cell-based
In short: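 U2OS osteosarcoma cells grown in 0.1% FBS and serum-stimulated. Endogenous phospho-AKT1 Ser473 quantified by cell-based ELISA with chemiluminescent substrate. Signal plotted against inhibitor concentration and fitted to a sigmoid dose-response curve.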

[5] = species on record: Homo sapiens; experiment: Selectivity ratio of IC50 for recombinant human GST tagged mTOR (1360 to 2549 residues) expressed in baculovirus expression system to IC50 for human full length p110alpha (1 to 1068 residues) expressed in baculovirus-infected Sf21 cells
In short: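 mTOR activity measured by LanthaScreen assay. PI3K-α activity measured by ADP Hunter Plus (ADP accumulation, fluorescence ex 544/em 580 nm), normalized to no-compound control and fitted to a sigmoid dose-response curve. IC50s are the average of two independent experiments. Ratio is mTOR IC50 over PI3K-α IC50.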

Phosphatidylinositol 4,5-bisphosphate 3-kinase catalytic subunit alpha isoform, sequence (P42336 whole entry, the tested form may be a part, canonical isoform): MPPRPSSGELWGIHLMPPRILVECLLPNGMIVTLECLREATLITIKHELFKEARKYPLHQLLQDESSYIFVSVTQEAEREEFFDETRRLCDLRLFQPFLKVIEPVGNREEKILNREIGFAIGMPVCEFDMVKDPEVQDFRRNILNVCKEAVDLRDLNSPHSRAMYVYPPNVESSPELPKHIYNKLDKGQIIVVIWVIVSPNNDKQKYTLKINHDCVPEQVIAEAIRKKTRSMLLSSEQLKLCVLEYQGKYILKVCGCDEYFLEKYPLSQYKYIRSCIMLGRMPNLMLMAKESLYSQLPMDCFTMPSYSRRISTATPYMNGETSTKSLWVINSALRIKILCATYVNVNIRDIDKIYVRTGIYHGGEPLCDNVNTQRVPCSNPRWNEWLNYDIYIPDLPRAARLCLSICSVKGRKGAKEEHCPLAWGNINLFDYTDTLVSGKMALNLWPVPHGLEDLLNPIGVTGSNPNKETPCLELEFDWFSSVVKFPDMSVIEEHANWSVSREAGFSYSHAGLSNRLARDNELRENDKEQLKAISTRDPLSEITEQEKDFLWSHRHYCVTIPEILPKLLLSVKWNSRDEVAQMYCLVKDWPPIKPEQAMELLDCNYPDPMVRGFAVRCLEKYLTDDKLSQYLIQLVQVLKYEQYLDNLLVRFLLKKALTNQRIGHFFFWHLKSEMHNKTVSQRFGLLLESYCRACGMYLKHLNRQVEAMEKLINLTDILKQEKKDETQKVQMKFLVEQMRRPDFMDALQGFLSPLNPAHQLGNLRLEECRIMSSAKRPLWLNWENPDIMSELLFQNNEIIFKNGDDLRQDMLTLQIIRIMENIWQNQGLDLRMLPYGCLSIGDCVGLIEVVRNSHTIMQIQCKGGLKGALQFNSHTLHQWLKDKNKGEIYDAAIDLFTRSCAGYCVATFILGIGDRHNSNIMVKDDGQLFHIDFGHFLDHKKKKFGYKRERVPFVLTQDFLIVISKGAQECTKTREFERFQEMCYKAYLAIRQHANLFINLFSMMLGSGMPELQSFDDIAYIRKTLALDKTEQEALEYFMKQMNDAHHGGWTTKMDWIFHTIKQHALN

| SMILES | IC50 [3] | also measured |
| --- | --- | --- |
| COc1ncc2cc1NS(=O)(=O)c1cccc(c1)C(=O)NCc1cc(ccn1)-c1ccnc3ccc-2cc13 | 122 nM and 72.2 nM | IC50 [1]: 6.1 nM; IC50 [2]: > 30000 nM |
| COc1ncc2cc1NS(=O)(=O)c1cccc(c1)C(=O)NCCn1cc(cn1)-c1ncnc3ccc-2cc13 | 16.5 nM |  |
| COc1ncc2cc1NS(=O)(=O)c1cc(c(F)cc1F)C(=O)NCc1cccc(c1)-c1ccnc3ccc-2cc13 | 63.8 nM |  |
| COc1ncc2cc1NS(=O)(=O)c1cccc(c1)C(=O)NCC1CCN(CC1)c1ncnc3ccc-2cc13 | 23.4 nM |  |
| COc1ncc2cc1NS(=O)(=O)c1cccc(c1)C(=O)NCc1cncc(c1)-c1cnc3ccc-2nn13 | 16.7 nM | IC50 [1]: 3 nM; IC50 [2]: > 30000 nM; EC50 [4]: 99.4 nM; Ratio IC50 [5]: 5.5 |
| COc1ncc2cc1NS(=O)(=O)c1cccc(c1)C(=O)NCC1CCN(CC1)c1ccnc3ccc-2cc13 | 4.1 nM |  |
| COc1ncc2cc1NS(=O)(=O)c1cccc(c1)C(=O)NCc1ccc(F)c(c1)-c1ccnc3ccc-2cc13 | 655 nM |  |
| COc1ncc2cc1NS(=O)(=O)c1cccc(c1)C(=O)NCc1cccc(c1)-c1ncnc3sc-2cc13 | 4.7 nM |  |
| COc1ncc2cc1NS(=O)(=O)c1cccc(c1)C(=O)NCc1cccc(c1)-c1cnn3ccc-2nc13 | > 10000 nM | IC50 [1]: 445 nM; IC50 [2]: > 30000 nM; Ratio IC50 [5]: > 22 |
| COc1ncc2cc1NS(=O)(=O)c1cccc(c1)C(=O)NCc1cccc(c1)-c1ccnc3ccc-2cc13 | 20.9 nM |  |
| COc1ncc2cc1NS(=O)(=O)c1cccc(c1)C(=O)NCCn1cc(cn1)-c1ccnc3ccc-2cc13 | 249 nM |  |
| COc1ncc2cc1NS(=O)(=O)c1cccc(c1)C(=O)NCc1cncc(c1)-c1ccnc3ccc-2cc13 | 0.3 nM |  |
| COc1ncc2cc1NS(=O)(=O)c1cccc(c1)C(=O)NCCn1cc(cn1)-c1cnc3ccc-2nn13 | 5.6 nM |  |
| COc1ncc2cc1NS(=O)(=O)c1cccc(c1)C(=O)NCc1cccc(c1F)-c1ccnc3ccc-2cc13 | 223 nM |  |
| COc1ncc2cc1NS(=O)(=O)c1cc(c(F)cc1F)C(=O)NCc1cncc(c1)-c1ccnc3ccc-2nc13 | 5.4 nM |  |
| COc1ncc2cc1NS(=O)(=O)c1cccc(c1)C(=O)NCCn1cc(cn1)-c1cnc3ccc-2cn13 | 5790 nM | IC50 [2]: > 30000 nM |
| COc1ncc2cc1NS(=O)(=O)c1cccc(c1)C(=O)NCc1cncc(c1)-c1cnn3ccc-2nc13 | 67.6 nM |  |
| COc1ncc2cc1NS(=O)(=O)c1cccc(c1)C(=O)N1CCc3ccc(cc3C1)-c1ccnc3ccc-2cc13 | 250 nM |  |
| COc1ncc2cc1NS(=O)(=O)c1cccc(c1)C(=O)NCc1cncc(c1)Cc1cnc3sc-2nn13 | 361 nM | IC50 [1]: 8.9 nM; IC50 [2]: > 30000 nM; Ratio IC50 [5]: 40.4 |
| COc1ncc2cc1NS(=O)(=O)c1cccc(c1)C(=O)NCc1cccc(c1)-c1ccnc3ccc-2nc13 | > 10000 nM |  |
| COc1ncc2cc1NS(=O)(=O)c1cccc(c1)C(=O)NCc1cncc(c1)-c1ncnc3sc-2cc13 | 39.9 nM |  |
| COc1ncc2cc1NS(=O)(=O)c1cccc(c1)C(=O)NCCn1cc(cn1)-c1cnn3ccc-2nc13 | 66.3 nM |  |
| COc1ncc2cc1NS(=O)(=O)c1cccc(c1)C(=O)NCc1cncc(c1)-c1ccnc3ccc-2nc13 | 49 nM | IC50 [2]: > 30000 nM |

Source: ChEMBL document CHEMBL4819017 (Eur J Med Chem, 2021)
